Measured values reported in the RNAGym collection of RNA variant scans (doi:10.1126/science.aae0568).
Fewer inactive variants are shown than the library holds.

B1: tRNA (parent)
chain: GUUCCGUUGGCGUAAUGGUAACGCGUCUCCCUCCUAAGGAGAAGACUGCGGGUUCGAGUCCCGUACGGAACG

Variants of: B1
Assay: yeast fitness relative to wild type (ratio to wild type); higher = fitter; tRNA-Arg(CCU), competitive growth, 37 C, YPD
Procedure, shortened: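 Variants of the tRNA-Arg(CCU) gene were chemically synthesised with a 3% per-site mutation rate across 69 sites and placed at the native genomic locus in Saccharomyces cerevisiae. Six parallel replicates of the pooled strains were competed in YPD at 37°C for 24 hours, and gene amplicons from the start and end populations were read by 100-nucleotide paired-end sequencing. Darwinian fitness relative to wild type was derived from changes in genotype frequencies. Genotypes required ≥ 100 starting reads, and estimates < 0.5 were set to 0.5.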

First: GUCCCGUUGGCGUAAUGGUAACGCGUCUUCCUACUAAGGCGAAGACUGCGGGUUCGAGUCCCGUACGGAACG [U3C C29U C33A A40C]
Second: GUCCCGUUGGCGUAAUGGUAACGCGUCUUCCUCCUAAGGAGAAGACUGCGGGUUCGACUCCCGUACGGAACG [U3C C29U G58C]
The yeast fitness of the first is lower: ≤ 0.5 for the first, 0.58 for the second.

First: GUCCCGUUGGCGUAAUGGUAACGCGUCUCACUCCUAAGGAGAAGACUGCGGGUUCGAGUCCCGUACGGAACG [U3C C30A]
Second: GUCCCGUUGGCGUAAUGGUAACGCGUCUCAGUCCUAAGGAGAAGACUGAGGGUUCGAGUUCCGUACAGAACG [U3C C30A C31G C49A C60U G67A]
The yeast fitness of the first is higher: 1.06 for the first, ≤ 0.5 for the second.

Compared with GUCCCGUUGGCGUAAUGGUAACGCGUCUCAUUCCUAAGGAGAAGACUGCGGGUUCGAGUCCCGUACGGAACG [U3C C30A C31U], GUCCCGUUGGCGUAAUGGUAACGCGUCUCACUCCCAAGAAGCGGAUUGCGGGUUCGAGUCCCGUCCGGAACG [U3C C30A U35C G39A A42C A43G C46U A65C] is lower in yeast fitness: 0.747 for the first, ≤ 0.5 for the second.

Going from GUCCCGUUGGCGUAAUGGUAACGCGUCUCGCUCCUAAGGAGCAGACUGCGGGUUCGAGUCCCGUACGGAACG [U3C C30G A42C] to GUCCCGUUGGCGUAAUGGUAACGCGUCUCGCUCCUAAGGAGACGACUGCGGGUUCGAGUCCCGUACGGAACG [U3C C30G A43C], the yeast fitness rises from ≤ 0.5 to 0.548.

GUCCCGUUGGCGUAAUGGUAACGCGUCUCGCUCCUAAGGAGAAGACUGCGGGUUCGAGUCCCGAACGGACCG [U3C C30G U64A A70C] and GUCCCGUUGGCGUAAUGGUAACGCGUCUCUCUCCUAGGGAGAAGACUGCGGGUUCGAGUCACGUACGGAACG [U3C C30U A37G C61A] cannot be ordered by yeast fitness: ≤ 0.5 for the first, ≤ 0.5 for the second.

GUCCCGUUGGCGUAAUGGUAACGCGUCUCUCUCCUAAGGAGGAGACUGCGGGUUCGACUCCCGUACGGAACG [U3C C30U A42G G58C] and GUCCCGUUGGCGUAAUGGUAACGCGUCUCUCUCCUAAGGAGAAGACUGCGGGUUUGAAUCCCGUACGGAACG [U3C C30U C55U G58A] cannot be ordered by yeast fitness: ≤ 0.5 for the first, ≤ 0.5 for the second.

First: GUCCCGUUGGCGUAAUGGUAACGCGUCUCUCUCCUAAGGAGAAAACUGCGGGUUCGAGUCCCGUACGGAACG [U3C C30U G44A]
Second: GUCCCGUUGGCGUAAUGGUAACGCGUCUCCAUCCUAAGGAGGGGACUGCGGGUUCGAGUCCCGUACGCAACG [U3C C31A A42G A43G G68C]
The yeast fitness of the first is higher: 0.566 for the first, ≤ 0.5 for the second.

GUCCCGUUGGCGUAAUGGUAACGCGUCUCCGUCUUAAAGAGAAGACUGCGGGUUCGAGUCCCGUACGGAACG [U3C C31G C34U G38A] and GUCCCGUUGGCGUAAUGGUAACGCGUCUCCGCCCUAACGAGAAGAGUCCGGGUUCGAGUCCCGUACGGAACG [U3C C31G U32C G38C C46G G48C] cannot be ordered by yeast fitness: ≤ 0.5 for the first, ≤ 0.5 for the second.

First: GUCCCGUUGGCGUAAUGGUAACGCGUCUCCUUCCUAAGGAGAAGUCUGCGGGUUCGAGUCCCGUACGGAACG [U3C C31U A45U]
Second: GUCCCGUUGGCGUAAUGGUAACGCGUCUCCUUCCUAAGGAGAAGACUGCGGGUUCGAGUCCCGUCCGGAACG [U3C C31U A65C]
The yeast fitness of the first is lower: 0.718 for the first, 0.791 for the second.

First: GUCCCGUUGGCGUAAUGGUAACGCGUCUCCUUCUAAAGGAGAAGACUGCGGGAUCGAAUCCCGUACGAAACG [U3C C31U C34U U35A U53A G58A G68A]
Second: GUCCCGUUGGCGUAAUGGUAACGCGUCUCCUUCCUAAGGAGAAGAAUGCGGGUUCGAGUCCCGUACGGAACG [U3C C31U C46A]
The yeast fitness of the first is lower: ≤ 0.5 for the first, 0.79 for the second.

Going from GUCCCGUUGGCGUAAUGGUAACGCGUCUCCUUCCUAAGGAGAAGACUGGGGGUUCGAGUCCCGUACGGAACG [U3C C31U C49G] to GUCCCGUUGGCGUAAUGGUAACGCGUCUCCUUCCUAAGGAGAAGACUGCGGGUUCGAGUCCUGUACGGAACG [U3C C31U C62U], the yeast fitness rises from 0.755 to 0.804.

GUCCCGUUGGCGUAAUGGUAACGCGUCUCCUUCCUAAGAAGAAAACUGCGGGUUCGAGUCUCGUACGGAACG [U3C C31U G39A G44A C61U] and GUCCCGUUGGCGUAAUGGUAACGCGUCUCCUUCCUAAGGAGAAGACUGCAGGUUCGACUCCCGUAUGGAACG [U3C C31U G50A G58C C66U] cannot be ordered by yeast fitness: ≤ 0.5 for the first, ≤ 0.5 for the second.

Compared with GUCCCGUUGGCGUAAUGGUAACGCGUCUCCUUCCUAAGGAGAAGACUGCGGGUUCGACUCCCGUACGGAACG [U3C C31U G58C], GUCCCGUUGGCGUAAUGGUAACGCGUCUCCUUCCUAAGGAGAAGACUGCGGGUUCGAGUCCCGUACGCAACG [U3C C31U G68C] is lower in yeast fitness: 0.712 for the first, 0.664 for the second.

Going from GUCCCGUUGGCGUAAUGGUAACGCGUCUCCUUCCUAAGGAGAAGACUGCGGGUACGAGUCCCGUACGGAACG [U3C C31U U54A] to GUCCCGUUGGCGUAAUGGUAACGCGUCUCCCUACUAAGGAGAAGACUGCGGGUUCGAGUCGCGUACGGAACG [U3C C33A C61G], the yeast fitness rises from 0.583 to 0.731.

Going from GUCCCGUUGGCGUAAUGGUAACGCGUCUCCCUGCUAAGGAGAAGACUGCGGGUUCGAGUCCCGUACGGCACG [U3C C33G A69C] to GUCCCGUUGGCGUAAUGGUAACGCGUCUCCCUUCUAAGGAGAAGACUGCGGGUUCGAGUCCCGUACGGAACG [U3C C33U], the yeast fitness rises from 0.621 to 0.803.

Going from GUCCCGUUGGCGUAAUGGUAACGCGUCUCCCUCAUAAGGAGAAAACUGCGGAUUUGAGUCCCGUACGGAACG [U3C C34A G44A G52A C55U] to GUCCCGUUGGCGUAAUGGUAACGCGUCUCCCUCGUAAGGAGAAGACUGCGGGUUCGCGUCCCGUACGGAACG [U3C C34G A57C], the yeast fitness rises from 0.562 to 0.715.

GUCCCGUUGGCGUAAUGGUAACGCGUCUCCCUCGUAAGGAGAAGACUGAAGGUUCGAGUCCCGUACGGAACG [U3C C34G C49A G50A] and GUCCCGUUGGCGUAAUGGUAACGCGUCUCCCUCUUAAGGACAAGACUGUGGGUUCGAAUCCCGAACGGAACG [U3C C34U G41C C49U G58A U64A] cannot be ordered by yeast fitness: ≤ 0.5 for the first, ≤ 0.5 for the second.

Going from GUCCCGUUGGCGUAAUGGUAACGCGUCUCCCUCCUAAGGAGAAGAAUGCGGGUUCGAGUCCCGUACGGACCG [U3C C46A A70C] to GUCCCGUUGGCGUAAUGGUAACGCGUCUCCCUCCUAAGGAGAAGAAUACGGGUUCGAGUCCCGUACGGAACG [U3C C46A G48A], the yeast fitness falls from 1.12 to 0.877.

First: GUCCCGUUGGCGUAAUGGUAACGCGUCUCCCUCCUAAGGAGAAGAAUGCAGGUUCGAGUCCCGUACGGAACG [U3C C46A G50A]
Second: GUCCCGUUGGCGUAAUGGUAACGCGUCUCCCUCCUAAGGAGAAGAGUGCGGGUUCGAGUCCCGUACGGCACG [U3C C46G A69C]
The yeast fitness of the first is higher: 0.731 for the first, 0.625 for the second.
